Usually EC50 stands for the concentration at which the effect is half-maximal. Low values mean greater potency, high ones weaker potency. As usually defined, the inhibition is the share of the control response that was lost under treatment. As a reminder, the IC50 is the concentration that inhibits the measured activity by half. Read a high IC50 as a need for much substance.

In one data set the test system is HepG2. Nature of the data set: Cytotoxicity against human HepG2 cells after 48 hrs by CellTiter-Glo assay. Type of data set: cell-based. Conditions: HepG2, 48 h. In short, it runs like this: (§1)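 Human cells seeded (2000 cells/well; A549 500 cells/well), 24 h at 37 °C, 5% CO2, then compounds added (final DMSO 1%), 1:3 dilution series from 100 µM, 48 h exposure. ATP read by CellTiter-Glo luminescence relative to DMSO-treated cells; DMSO (1%) negative and valinomycin (10 µM) positive controls; plates accepted at Z' > 0.5.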
(In ATP-based viability assays light output follows the ATP content of the culture.)

The target in data set [1] is ATP-dependent Clp protease proteolytic subunit (Escherichia coli (strain K12)) (UniProt P0A6G7). Nature of the data set: Inhibition of Escherichia coli C-terminal His6-tagged ClpP expressed Escherichia coli SG1146a at 200 uM using Suc-LY-AMC as substrate preincubated for 10 mins followed by substrate addition and measured over 1 hr by fluorescence assay relative to control. In outline: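 E. coli ClpP (625 nM) in 100 mM NaCl, 100 mM Hepes pH 7.5, 0.05% Brij 35, preincubated with compound (200 µM final, triplicates) 10 min at 30 °C. Suc-LY-AMC added (75 µM), fluorescence (ex 350/em 435 nm) followed over 1 h at 30 °C. Inhibition relative to 2% DMSO vehicle; Z-LY-CMK (200 µM) positive control; plates valid at Z' > 0.6.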
Sequence of ATP-dependent Clp protease proteolytic subunit (Escherichia coli (strain K12)) (P0A6G7 whole entry): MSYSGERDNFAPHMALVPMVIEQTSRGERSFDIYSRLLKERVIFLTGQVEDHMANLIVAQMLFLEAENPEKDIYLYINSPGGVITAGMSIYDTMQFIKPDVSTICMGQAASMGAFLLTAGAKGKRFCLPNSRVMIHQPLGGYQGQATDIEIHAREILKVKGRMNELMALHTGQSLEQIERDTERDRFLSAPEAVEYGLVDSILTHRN

The target is the same in data set [2]. Nature of the data set: Reversible binding affinity to Escherichia coli C-terminal His6-tagged ClpP expressed Escherichia coli SG1146a up to 80 uM measured after cessation of compound treatment by SPR analysis. In outline:
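His-tagged E. coli ClpP amine-coupled to chip (80 µg/mL in 10 mM sodium acetate pH 4). Running buffer 150 mM NaCl, 10 mM Hepes, 3 mM EDTA, 0.05% Tween-20, 3.2% DMSO; 20 µL/min, 6 min injection, up to 300 s dissociation; 2.5–320 µM range. Reference-channel subtracted, DMSO/bulk-shift corrected; return to baseline after injection end judged.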
On the technique in general: In SPR one partner is held on a chip, and binding of the other changes the refractive index at the surface.

In another data set the test system is HeLa. Nature of the data set: Cytotoxicity against human HeLa cells after 48 hrs by CellTiter-Glo assay. The format is cell-based. In outline: as §1
The target of data set [3] is ATP-dependent Clp protease proteolytic subunit (Escherichia coli (strain K12), UniProt P0A6G7). Nature of the data set: Inhibition of Escherichia coli C-terminal His6-tagged ClpP expressed Escherichia coli SG1146a using Suc-LY-AMC as substrate preincubated for 10 mins followed by substrate addition and measured over 1 hr by fluorescence assay. In outline:
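ClpP at 625 nM with compound serial dilutions (1:3 or 1:2) in 100 mM NaCl, 100 mM Hepes pH 7.5, 0.05% Brij 35, preincubated 10 min at 30 °C. Suc-LY-AMC added (75 µM), fluorescence (ex 350/em 435 nm) tracked 1 h at 30 °C against DMSO vehicle (2% v/v).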

Data set [4] has as its system Escherichia coli. Nature of the data set: Growth inhibition of tolC-deficient Escherichia coli JW5503 at 100 uM measured after 24 hrs relative to control. Type of data set: functional. Conditions: JW5503, 24 h, read-out: GI. In outline:
(§2)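 Single colony in saline, adjusted in MHB; final inoculum 5x10^5 CFU/mL, compound 100 µM in triplicate, 2% DMSO and ciprofloxacin controls. 37 °C, 500 rpm shaking; OD600 at time 0 and later time points to quantify growth.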

The target of a further data set is alpha-chymotrypsin (Bos taurus, UniProt P00766). Nature of the data set: Inhibition of bovine alpha-chymotrypsin assessed as residual activity at 200 uM relative to control. The conditions noted are these: cattle, read-out: Activity. In outline: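 Bovine α-chymotrypsin (40 nM) with compound at 200 µM and Suc-LY-AMC (100 µM) in 150 mM NaCl, 10 mM CaCl2, 50 mM Tris-HCl, 0.05% Brij 35. AMC fluorescence read-out; residual activity relative to control without compound.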

Another data set has as its system A549. Nature of the data set: Cytotoxicity against human A549 cells after 48 hrs by CellTiter-Glo assay. Type of data set: cell-based. The conditions noted are these: A549, 48 h. In outline: as §1
For a further data set, the system named is Staphylococcus aureus. Nature of the data set: Growth inhibition of Staphylococcus aureus ATCC 29213 at 100 uM measured after 24 hrs relative to control. Type of data set: functional. The conditions noted are these: ATCC 29213, 24 h, read-out: GI. In short, it runs like this: as §2
For data set [5], the system named is Escherichia coli. Nature of the data set: Growth inhibition of ClpP-deficient Escherichia coli JW0427-1 at 50 uM measured after 24 hrs in presence of efflux pump substrate PAbetaN relative to control. The format is functional. Conditions: JW0427-1, 24 h, read-out: GI. In short, it runs like this:
(§3)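 E. coli BW25-113 wild type or ΔclpP JW0427-1 grown with compound (50 µM) plus efflux pump substrate PAβN (25 µg/ml); growth inhibition read as OD600 at 24 h, 37 °C with shaking.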

In data set [6] the test system is Escherichia coli. Nature of the data set: Growth inhibition of wild-type Escherichia coli BW25113 at 50 uM measured after 24 hrs in presence of efflux pump substrate PAbetaN relative to control. The conditions noted are these: BW25113, 24 h, read-out: GI. The format is functional. In outline:
as §3

Active and inactive are the calls of the source. No cut-off for these calls is given here.

Sequence of ATP-dependent Clp protease proteolytic subunit (P0A6G7 whole entry): as above

On to `O=C(NC(c1ccc(N2CCNCC2)cc1)P(=O)(Oc1ccccc1)Oc1ccccc1)OCc1ccccc1` (stereo not given), for which the values for the EC50 with HepG2, in the data set with HeLa and in the data set with A549 were 1.1 µM, 8.6 µM and 0.4 µM, respectively. Further, the inhibition in data set [1] turned out to be 100%. The Activity entry in data set [2] was “Active”. In data set [3], this compound returned an IC50 of 0.6 µM. Moreover, in the data set on Escherichia coli [4], the inhibition of growth at 100 µM worked out at 69.9%. Further, the activity at 200 µM at alpha-chymotrypsin was at least 100%.

Turning to `N=C(N)N1CC(C(NC(=O)OCc2ccccc2)P(=O)(Oc2ccccc2)Oc2ccccc2)C1` (stereo not given), the EC50 in the data set on HepG2, in the data set on HeLa and in the data set with A549 was at least 100 µM each time. In addition, the results for the inhibition of growth at 100 µM with Staphylococcus aureus and with Escherichia coli [4] were 99.9% and 99%, respectively. In addition, in data set [1], the inhibition stood at 100%. In data set [3], the midpoint of inhibition, the IC50, lay at 71.3 µM. For the same compound, the activity at 200 µM at alpha-chymotrypsin was at least 100%.

Take `N=C(N)c1ccc2cc(C(NC(=O)OCc3ccccc3)P(=O)(Oc3ccccc3)Oc3ccccc3)ccc2c1` (stereo not given): the concentration for a half-maximal effect (EC50) with HepG2 was 28.3 µM; in the data set on HeLa it was 19.9 µM; with A549, 25.6 µM. The same compound gave an inhibition in data set [1] of 81%. The inhibition of growth at 50 µM turned out to be 99.4% in the data set with Escherichia coli [5] and 98.5% with Escherichia coli [6]. Besides, half-maximal inhibition in data set [3] (IC50) required 79.7 µM. Besides, the inhibition of growth at 100 µM in the data set with Escherichia coli [4] was determined as 98.9%. Further, the activity at 200 µM on alpha-chymotrypsin was at least 100%.

Values taken from ChEMBL document CHEMBL4371075, “α-Amino Diphenyl Phosphonates as Novel Inhibitors of Escherichia coli ClpP Protease” (J Med Chem, 2019).
